# Results gathered from unrelated publications.
# Lines come from different studies, so protocols differ.
# Target: Ephrin type-A receptor 7 (EPHA7, Homo sapiens, UniProt Q15375)
Compound,test,conditions,remaining binding
CN(C)C(=O)Cn1cc(-c2nc(C3(c4ccc(-c5cnc(N)nc5)cc4)CC3)no2)cn1,"cell-free assay, competition with immobilised ligand",1 µM,92%
CN(CCCC(F)(F)F)c1nccc(-c2cnn3ncccc23)n1,binding,1 µM,96%
CNC(=O)Nc1ccc2c(c1)[C@@]1(CC2)OC(=O)N(CC(=O)N(Cc2ccc(F)cc2)[C@@H](C)C(F)(F)F)C1=O,"cell-free assay, competition with immobilised ligand",1 µM,100%
COc1cnc(Nc2cccc(S(N)(=O)=O)c2)nc1N1CCN(c2ccccc2)C(=O)C1,"binding, competition with immobilised ligand",1 µM,100%
Cc1cnn2ncc(-c3ccnc(N(C)C)n3)c2c1,binding,1 µM,100%
COc1ncc2cc3ccccc3nc2c1C#N,"cell-free assay, competition with immobilised ligand",5 µM,95%
O=C(NCCCN1CCOCC1)c1ccc(Nc2nccc(-c3cc4ccccc4s3)n2)cc1,"binding, competition with immobilised ligand",1 µM,100%
COc1ccnn2ncc(-c3ccnc(N(C)C)n3)c12,binding,1 µM,93%
CN(C)C(=O)Cn1cc(-c2nc([C@@](C)(c3ccc(-c4cnc(N)nc4)cc3)C3CC3)no2)cn1,"cell-free assay, competition with immobilised ligand",1 µM,98%
CC1CCCN1c1nccc(-c2cnn3ncccc23)n1 (stereo not drawn),binding,1 µM,99%
C[C@@H]1CN(c2cc(-c3nn(C)c4ccc(OC5(C)CC5)cc34)ncn2)C[C@H](C)O1,"cell-free assay, competition with immobilised ligand",1 µM,99%
N[C@H]1CCN(c2nccc(-c3cnn4ncccc34)n2)C1,binding,1 µM,100%
O=C(c1ccc(Nc2ncc(Cl)c(-c3cc4ccccc4s3)n2)cc1)N1CCC(N2CCCC2)CC1,"binding, competition with immobilised ligand",1 µM,49%
O=C(Nc1cnc(Oc2ccc(F)cc2)nc1)N1CCc2ncccc2[C@@H]1c1ccc(F)cc1,"cell-free assay, competition with immobilised ligand",1 µM,88%
C=CC(=O)N1CCC(C(=O)NCC(=O)N2CCN(c3nc(-c4cnc(N)nc4C(F)F)nc(N4CCOCC4)n3)CC2)CC1,"binding, competition with immobilised ligand",1 µM,100%
c1cnn2ncc(-c3ccnc(N4CCC45COC5)n3)c2c1,binding,1 µM,93%
c1cncc(-c2cccc(Nc3nccc(NC4CCCCC4)n3)c2)c1,"binding, competition with immobilised ligand",10 µM,100%
O=C(Nc1c[nH]nc1C(=O)NC1CCNCC1)c1cc(F)cc(F)c1,"binding, competition with immobilised ligand",1 µM,100%
N#CC1(c2ccccn2)CCN(Cc2cc(C(=O)N3CCCC3)c(=O)n3ccccc23)CC1,"cell-free assay, competition with immobilised ligand",1 µM,100%
O=C(c1ccc(Nc2nccc(-c3cc4ccccc4s3)n2)cc1)N1CCC(N2CCCC2)CC1,"binding, competition with immobilised ligand",1 µM,100%
CCN1CCN(Cc2ccc(C(=O)Nc3ccc(C)c(Oc4ccc5c(c4)CC(=O)N5)c3)cc2C(F)(F)F)CC1,"binding, competition with immobilised ligand",1 µM,89%
